How the values were obtained:
Leishmania infantum [1] = assay: Antiparasitic activity against amastigote stage of Leishmania infantum infected in THP1 cells assessed as parasite growth inhibition after 24 hrs by hemocytometery; assay type: functional, organism-based, THP-1; conditions: Leishmania infantum, THP-1, 24 h; read-out: IC50
How it was run: (§1)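 Host cells were Vero for T. cruzi (infected with tissue-derived trypomastigotes) and THP-1 (PMA-transformed, 10 ng/mL) for L. (L.) infantum (infected with late-phase promastigotes), at 1:10 cell:parasite for 24 h. Serial dilutions were given as two doses, the second on day 3 with a medium change. Read-out was % infected cells on methanol-fixed, Giemsa-stained slides (300 cells). IC50 came from sigmoidal regression; experiments in duplicate, concentrations in triplicate.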

Trypanosoma cruzi [2] = assay: Antiparasitic activity against amastigote stage of Trypanosoma cruzi infected in Vero cells assessed as parasite growth inhibition after 24 hrs by hemocytometery; assay type: functional, organism-based; conditions: Trypanosoma cruzi, Vero, 24 h; read-out: IC50; how it was run: as §1
[3] = Selectivity index, ratio of CC50 for African green monkey Vero cells to IC50 for epimastigote stage of Trypanosoma cruzi; assay type: functional
How it was run: (§2)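 Selectivity index was calculated as CC50 in Vero (T. cruzi) or THP-1 (L. infantum) cells divided by parasite IC50. Both values came from 72 h mammalian-cell MTT assays and the parasite assays; SI ≥ 3 was defined as parasite-selective.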

Trypanosoma cruzi [4] = assay: Antiparasitic activity against epimastigote stage of Trypanosoma cruzi infected in Vero cells assessed as parasite growth inhibition […] by hemocytometery; assay type: functional, organism-based
How it was run: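 Exponential-phase T. cruzi Sylvio X10 epimastigotes (LIT medium with hiFCS) or L. (L.) infantum MHOM/BR/74/PP75 promastigotes (RPMI 1640, hemin, HEPES, 10% hiFCS) were exposed to threefold serial dilutions (0.3–300 µg/mL) for 72 h at 28 °C. Viable parasites were counted by hemocytometer with 0.25% eosin yellow. IC50 came from sigmoidal regression, given as mean ± SD.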

[5] = Selectivity index, ratio of CC50 for human THP1 cells to IC50 for promastigote stage of Leishmania infantum; assay type: functional, THP-1; how it was run: as §2
Leishmania infantum [6] = assay: Antiparasitic activity against promastigote stage of Leishmania infantum assessed as parasite growth inhibition after 72 hrs by hemocytometery
[7] = Cytotoxicity against human THP1 cells; assay type: cell-based; conditions: THP-1 cells
How it was run: (§3)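 Vero monolayers or THP-1 cells (made adherent with 10 ng/mL PMA), in RPMI 1640 with 10% hiFCS, were exposed to compound (0.3–300 µg/mL) for 72 h at 37 °C, 5% CO2. Viability was measured by MTT, with formazan dissolved in DMSO and read at 580 nm. % cytotoxicity was calculated against untreated cells; CC50 came from sigmoidal regression, given as mean ± SD.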

[8] = Cytotoxicity against African green monkey Vero cells; assay type: cell-based; conditions: chlorocebus sabaeus; how it was run: as §3
[9] = Selectivity index, ratio of CC50 for African green monkey Vero cells to IC50 for amastigote stage of Trypanosoma cruzi; assay type: functional; how it was run: as §2

SMILES | IC50 (Leishmania infantum [1]) | IC50 (Trypanosoma cruzi [2]) | Selectivity Index [3] | IC50 (Trypanosoma cruzi [4]) | Selectivity Index [5] | IC50 (Leishmania infantum [6]) | CC50 [7] | CC50 [8] | Selectivity Index [9]
Cn1cccc1[C@@H]1C[C@H]2Cc3cc(F)ccc3N1O2 (mixture of isomers) | > 387 µM | > 387 µM | 1.3 | 414 µM | 6.9 | 316 µM | 2180 µM | 533 µM | 
Cc1ccc([C@@H]2C[C@H]3Cc4ccccc4N2O3)s1 (racemic) | > 389 µM | 91.5 µM | 6 | 147 µM | 9.6 | 52 µM | 497 µM | 878 µM | 9.6
Brc1ccc([C@@H]2C[C@H]3Cc4ccccc4N2O3)s1 (racemic) | > 312 µM | 137 µM | 28.9 | 62.2 µM | 34.7 | 36.1 µM | 1250 µM | 1800 µM | 13.2
Clc1ccc2c(c1)C[C@@H]1C[C@@H](c3cccs3)N2O1 (racemic) | > 120 µM | > 120 µM | >14.2 | 25.4 µM | >17.5 | 20.7 µM | > 361 µM | > 361 µM | 
Cc1ccc([C@@H]2C[C@H]3Cc4cc(Cl)ccc4N2O3)s1 (racemic) | > 344 µM | 101 µM | 46.1 | 24.8 µM | >63.8 | 32.3 µM | > 2060 µM | 1140 µM | 11.3
Cc1ccsc1[C@@H]1C[C@H]2Cc3cc(Cl)ccc3N1O2 (racemic) | > 344 µM | 99 µM | 15.6 | 11.7 µM | 7.7 | 32.3 µM | 250 µM | 183 µM | 1.9
Cc1ccc([C@@H]2C[C@H]3Cc4cc(F)ccc4N2O3)s1 (racemic) | > 121 µM | > 364 µM | 30.6 | 30.9 µM | 2.5 | 92 µM | 234 µM | 944 µM | 
Fc1ccc2c(c1)C[C@@H]1C[C@@H](c3ccc(Br)s3)N2O1 (racemic) | > 295 µM | 54.6 µM | >8.5 | 34.7 µM | >40.6 | 7.3 µM | > 295 µM | > 295 µM | >5.4
FC(F)(F)Oc1ccc2c(c1)C[C@@H]1C[C@@H](c3cccs3)N2O1 (racemic) | > 306 µM | 73.9 µM | >2.1 | 143 µM | >1.2 | 256 µM | > 306 µM | > 306 µM | >4.1
Cc1ccc([C@@H]2C[C@H]3Cc4cc(OC(F)(F)F)ccc4N2O3)s1 (racemic) | > 293 µM | > 293 µM | 3.9 | 43.9 µM | 26.8 | 10.5 µM | 282 µM | 170 µM | 
Cc1ccsc1[C@@H]1C[C@H]2Cc3cc(OC(F)(F)F)ccc3N1O2 (racemic) | > 293 µM | 202 µM | 1.3 | 47.2 µM | >153.9 | 11.4 µM | > 1760 µM | 61.7 µM | 0.3
c1coc([C@@H]2C[C@H]3Cc4ccccc4N2O3)c1 (racemic) | > 440 µM | > 440 µM | 6.8 | 229 µM | 14.7 | 45.3 µM | 663 µM | 1560 µM | 
O=[N+]([O-])c1ccc([C@@H]2C[C@H]3Cc4ccccc4N2O3)o1 (racemic) | > 368 µM | > 122 µM | 1 | 53 µM | 2.2 | 107 µM | 234 µM | 51.4 µM | 
Clc1ccc2c(c1)C[C@@H]1C[C@@H](c3ccco3)N2O1 (racemic) | > 128 µM |  | 6.7 | 53.1 µM | >24.3 | 47.3 µM | > 1150 µM | 353 µM | 
Cc1ccc([C@@H]2C[C@H]3Cc4cc(Cl)ccc4N2O3)o1 (racemic) | > 130 µM | 312 µM | 25.1 | 46.2 µM | 19.6 | 19.1 µM | 374 µM | 1160 µM | 3.7
Fc1ccc2c(c1)C[C@@H]1C[C@@H](c3ccco3)N2O1 (racemic) | > 136 µM | 70.1 µM | >8.6 | 47.7 µM | >14.7 | 83.2 µM | > 1220 µM | > 408 µM | >5.8
Cc1ccc([C@@H]2C[C@H]3Cc4cc(F)ccc4N2O3)o1 (racemic) | > 128 µM | > 386 µM | 5.6 | 192 µM | 3.3 | 102 µM | 338 µM | 1080 µM | 
O=[N+]([O-])c1ccc([C@@H]2C[C@H]3Cc4cc(F)ccc4N2O3)o1 (racemic) | > 115 µM | 284 µM | 14.2 | 29.7 µM | 50.4 | 10.7 µM | 539 µM | 422 µM | 1.5
O=[N+]([O-])c1ccc([C@@H]2C[C@H]3Cc4cc(OC(F)(F)F)ccc4N2O3)o1 (racemic) | > 281 µM | > 281 µM |  | > 843 µM | 6.1 | 66.6 µM | 404 µM | 214 µM | 
Fc1ccc2c(c1)C[C@@H]1C[C@@H](c3ccoc3)N2O1 (racemic) | > 408 µM | > 408 µM | >8.1 | 151 µM | 11.9 | 103 µM | > 1220 µM | > 1220 µM | 
FC(F)(F)Oc1ccc2c(c1)C[C@@H]1C[C@@H](c3ccoc3)N2O1 (racemic) | > 322 µM | > 107 µM | 0.9 | 192 µM | >76.6 | 25.2 µM | > 1930 µM | 180 µM | 
Cc1ccsc1[C@@H]1C[C@H](O)Cc2ccccc2N1 (relative stereo) | > 128 µM | > 128 µM | 4.3 | 143 µM | 3.7 | 156 µM | 579 µM | 616 µM | 
O[C@@H]1Cc2cc(Cl)ccc2N[C@H](c2cccs2)C1 (relative stereo) | > 119 µM | > 119 µM | 1.7 | 95.1 µM | 2.3 | 49.5 µM | 115 µM | 164 µM | 
Cc1ccc([C@@H]2C[C@H](O)Cc3cc(Cl)ccc3N2)s1 (relative stereo) | > 341 µM | > 114 µM | 10.5 | 14.6 µM | >31.8 | 64.4 µM | > 2050 µM | 154 µM | 
O[C@@H]1Cc2cc(F)ccc2N[C@H](c2cccs2)C1 (relative stereo) | > 380 µM | > 380 µM | 0.3 | 764 µM | 1.6 | 120 µM | 190 µM | 218 µM | 
O[C@@H]1Cc2cc(OC(F)(F)F)ccc2N[C@H](c2ccoc2)C1 (relative stereo) | > 106 µM | > 106 µM | 0.2 | 602 µM | 10.7 | 43.1 µM | 460 µM | 95.4 µM | 
CC1CS(=O)(=O)CCN1/N=C/c1ccc([N+](=O)[O-])o1 (stereo unspecified) [NIFURTIMOX] |  | 1.6 µM | 17 | 4 µM |  |  |  | 67.5 µM | 43
